pIC50: −log10 of the molar value. Values joined by “and” are separate entries in the source; they are usually repeats but may differ in a detail not shown here. Equal values may be shown once.
What was measured:
[1] = system: Human immunodeficiency virus 1; test: Tested for inhibitory concentration on HIV-I nevirapine resistant strain.; type: functional, organism-based
In short: (§1)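 CEM-SS lymphocytic cells infected with 100 TCID50 of HIV-1 LAI, or of the nevirapine-resistant N119 strain carrying an RT codon 181 mutation. Virus adsorbed 30 min, unbound virus removed by two washes, then cells cultured 5 days with serial compound dilutions. Read-out: RT activity of particles released into the supernatant. IC50 from a computer median effect plot of dose-effect data.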

[2] = system: Human immunodeficiency virus 1; test: Selectivity index is the ratio of CC50 to IC50; type: functional
[3] = system: CEM-SS; test: Tested for inhibitory concentration on HIV-I Lai wild type in CEM-SS cell line; type: functional, cell-based; conditions: Homo sapiens; in short: as §1
[4] = system: Human immunodeficiency virus 1; test: Inhibitory concentration against HIV-1 Bal/Mono; type: functional, organism-based
In short: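 Macrophage-tropic HIV-1 Bal in monocyte-derived macrophages kept serum-free in AIM V medium with 100 U/mL GM-CSF. Virus output measured as supernatant particle-associated RT activity.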

[5] = Cytotoxicity against PBMC cells infected with HIV-2 D 194; type: functional; conditions: Human immunodeficiency virus 2, PBMC
[6] = system: Human immunodeficiency virus 1; test: Selectivity index is the ratio of CC50 to IC50 against HIV-1 nevirapine resistant strain; type: functional
[7] = system: Human immunodeficiency virus 1; test: Tested for cytotoxic concentration on HIV-I nevirapine resistant strain.; type: functional
In short: (§2)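 CEM-SS cells, uninfected, cultured 5 days with compound. Compounds were taken from a DMSO solution at 10^-2 M (10^-3 M or lower if insoluble), diluted 1:100 in medium, then serially diluted in medium.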

[8] = biological target: Human immunodeficiency virus type 1 reverse transcriptase (Human immunodeficiency virus 1, UniProt Q72547); test: Tested for inhibitory concentration on HIV-1 Reverse transcriptase in the presence of poly(c)-oligo-(dG)
In short: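 Recombinant HIV-1 RT purified from yeast, 20-50 nM. Reaction at 37 °C for 10 min in 50 mM Tris-HCl pH 8.0, 5 mM MgCl2, 4 mM DTT, 80 mM KCl, BSA, 0.48 A260 units/mL poly(C)-oligo(dG) (5:1), 2 µM dGTP plus [3H]dGTP. Stopped with cold 10% TCA plus 0.1 M pyrophosphate; precipitates filtered, scintillation counted. Compounds dissolved in DMSO.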

[9] = system: Human immunodeficiency virus 1; test: Inhibitory concentration against HIV-1 AZTres.; type: functional, organism-based
In short: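 AZT-resistant HIV-1 isolate A018 G910-6 tested in cell culture; virus production measured as RT activity of particles released into the culture supernatant.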

[10] = Cytotoxicity against Macrophages infected with HIV-1 Bal/Mono; type: functional; conditions: Human immunodeficiency virus 1
[11] = system: MT4; test: Cytotoxicity against MT-4 cells infected with HIV-1 IIIB strain; type: functional; conditions: Homo sapiens
[12] = system: CEM-SS; test: Tested for cytotoxic concentration on HIV-I Lai wild type in CEM-SS cell line; type: functional; conditions: Homo sapiens; in short: as §2
[13] = system: MT4; test: Cytotoxicity against MT-4 cells infected with HIV-1 AZTres; type: functional; conditions: Homo sapiens
[14] = Inhibitory concentration against HIV-2 D 194; type: functional
In short: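 Cell-based antiviral assay against this HIV-2 isolate. Compounds were dissolved in DMSO as 10^-2 M stocks, or 10^-3 M or lower when insoluble, diluted 1% in culture medium, then serially diluted in medium. Virus production was read as reverse transcriptase activity of particles released into the culture supernatant. IC50 was taken from a median-effect plot of the dose-effect data.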

[15] = system: Human immunodeficiency virus 1; test: Inhibitory concentration against HIV-1 IIIB strain; type: functional, organism-based
In short: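 MT4 cells infected with HIV-1 IIIB; antiviral effect read as protection from virus-induced cytopathogenicity by MTT. Compounds taken from DMSO stock, diluted in culture medium.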

[16] = Cytotoxicity against PBMC cells infected with HIV-1 IIIB strain; type: functional; conditions: Human immunodeficiency virus 1, PBMC

`CCc1c(C)nc(O)c([N+](=O)[O-])c1Sc1cc(C)cc(C)c1` showed a pIC50 [1] of 6.59.
With `Cc1cn([C@H]2C[C@H](N=[N+]=[N-])[C@@H](CO)O2)c(=O)[nH]c1=O` [ZIDOVUDINE] the SI [2] was greater than 33333 and the pIC50 [3] was 8.52.
`CCc1c(C)[nH]c(=O)c(N(C)C)c1Cc1cc(C)cc(C)c1` showed a pIC50 [4] of 11.40, a CC50 [5] greater than 1 µM and a pIC50 [1] of 7.40. For the same molecule, the SI [6] was greater than 25, the CC50 [7] was greater than 1 µM and the pIC50 [8] was 7.70. It also gave an SI [2] greater than 5000, a pIC50 [9] of 9.70 and a pIC50 [3] of 9.70. It also gave a CC50 [10] greater than 1 µM, a CC50 [11] greater than 1 µM and a CC50 [12] greater than 1 µM. For the same molecule, the CC50 [13] was greater than 1 µM, the pIC50 [14] was less than 6.00 and the pIC50 [15] was 8.62 and 9.24. The CC50 [16] was greater than 1 µM.
`CCc1c(C)nc(O)c(N)c1Cc1ccccc1` showed an SI [2] greater than 136, a pIC50 [3] of 6.14 and a CC50 [12] greater than 100 µM.
For `CCc1c(C)nc(OC)c(NC(=O)C(C)(C)C)c1Cc1cc(C)cc(C)c1`, the pIC50 [3] was less than 4.00 and the CC50 [12] was greater than 100 µM.
Work on `CCc1c(C)nc(OC)c(NC(=O)C(C)(C)C)c1C(C)(O)c1cc(C)cc(C)c1` (stereo not given) yielded a pIC50 [3] of less than 5.00 and a CC50 [12] greater than 10 µM.
Molecule `Cc1c(Sc2ccccc2)n(COCc2ccccc2)c(=O)[nH]c1=O` has a pIC50 [8] of 6.52.
`CCOC(=O)Nc1c(O)ncc(C)c1Sc1cc(C)cc(C)c1` showed an SI [2] greater than 13 and a pIC50 [3] of 5.12.
`CCc1cc(N)c(O)nc1C` showed an SI [2] greater than 3, a pIC50 [3] of 4.52 and a CC50 [12] greater than 100 µM.
With `CCc1c(C)nc(OC)c(NC(=O)C(C)(C)C)c1C(OC(C)=O)c1cc(C)cc(C)c1` (stereo not given) the SI [2] was greater than 1, the pIC50 [3] was 5.00 and the CC50 [12] was greater than 10 µM.
`CCc1cc(NCc2cc(C)c(C)cc2OC)c(O)nc1C` showed a pIC50 [3] of 8.10.
With `CC(C)=CCN1Cc2cc(Cl)cc3[nH]c(=S)n(c23)C[C@@H]1C` the pIC50 [1] was less than 5.00 and the CC50 [7] was greater than 10 µM.
With `CCc1c(C)nc(O)c(N)c1C(=O)c1cc(C)cc(C)c1` the pIC50 [4] was 7.77, the CC50 [5] was greater than 10 µM and the pIC50 [1] was 5.89. The SI [6] was greater than 7, the CC50 [7] was greater than 10 µM and the pIC50 [8] was 7.00. It also gave an SI [2] greater than 1666, a pIC50 [9] of 7.60 and a pIC50 [3] of 8.22. The CC50 [10] was greater than 10 µM, the CC50 [11] was greater than 10 µM and the CC50 [12] was greater than 10 µM. For the same molecule, the CC50 [13] was greater than 10 µM, the pIC50 [14] was less than 5.00 and the pIC50 [15] was 7.07 and 7.70. It also gave a CC50 [16] greater than 10 µM.
With `CCC(=O)Nc1c(Cc2cc(C)cc(C)c2)c(CC)c(C)[nH]c1=O` the SI [2] was greater than 2, the pIC50 [3] was 5.34 and the CC50 [12] was greater than 10 µM.
With `CCc1c(C)nc(O)c(NCc2cc(C)c(C)cc2OC)c1Cc1cc(C)cc(C)c1` the pIC50 [3] was 6.00 and the CC50 [12] was greater than 1 µM.
`CCOC(=O)Nc1c(O)nc(C)c(CC)c1Cc1cc(C)cc(C)c1` gave an SI [2] greater than 21, a pIC50 [3] of 6.34 and a CC50 [12] greater than 10 µM.
For `CCc1c(C)nc(O)c(NC(=O)CN)c1Cc1cc(C)cc(C)c1`, the SI [2] was greater than 5555, the pIC50 [3] was 7.74 and the CC50 [12] was greater than 100 µM.

Reference: ChEMBL document CHEMBL1133473, “Synthesis and antiviral activity of 4-benzyl pyridinone derivatives as potent and selective non-nucleoside human immunodeficiency virus type 1 reverse transcriptase inhibitors” (J Med Chem, 2000)
